# Compounds with a hit are over-represented: about 1.9% of the library has one in this group of screens.
# SR-BI HDL uptake: inhibitors of mouse SR-BI mediated HDL lipid uptake. Q61009. hit rate 0.96% among 320,000. AID 488896. ldlA[mSR-BI] CHO cells, DiI-HDL uptake fluorescence, 3 h. inhibition, % at 12.5 µM;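 active = mean replicate inhibition of at least 70% and a set share of replicates each scoring 70 or more; inconclusive = meets just one of the two criteria; inactive = fails both criteria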;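 also: 0% = median of neutral control wells and 100% = median of positive control wells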
# Glyco luc inh: blocks N-linked glycosylation in D54 reporter cells; reporter increase, % at 12.5 µM; D54 ERlucT glycosylation luciferase reporter, 24 h; percent of 100 nM tunicamycin response; AID 588692; hit rate 0.23% among 360,000;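 active = mean luciferase reporter signal, scaled so untreated is 0 and the glycosylation-blocking control 100, at or above a set limit in every replicate; inconclusive = mean reaches the limit but not every replicate does; inactive = mean below the limit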;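 also: luciferase carries N-glycosylation sites so blocking glycosylation raises the light; 0% = median of neutral control wells and 100% = median of 100 nM tunicamycin wells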
# Env fusion inh: inhibitors of HIV Env-mediated cell fusion; hit rate 1.1% among 360,000; HeLa-JRFL Env/CEM21 cell fusion, luciferase; AID 651610; inhibition, % at 12.3 µM;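 active = mean replicate inhibition score of at least 50 and every replicate individually at or above 50; inconclusive = only one of the two criteria met; inactive = mean below 50 and not all replicates reaching 50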;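 also: 0% = plate neutral controls and 100% = maraviroc near 300 nM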
# SR-BI uptake up: SR-BI HDL lipid transfer activation. CHO ldlA[mSR-BI] cells, DiI-HDL uptake fluorescence, 3 h; 100 = double the neutral-control signal. hit rate 0.096% among 320,000. activation, % at 12.5 µM;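 active = mean replicate activation of at least 60% and every replicate at or above 60%; inconclusive = mean or all-replicate condition met, but not both; inactive = mean below 60% and not all replicates reaching 60%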;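 also: 0% = median plate neutral-control signal and 100% = twice that signal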
#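 system = CHO ldlA[mSR-BI] cells, LDL receptor-null, SR-BI overexpressing | medium = Ham's F12 with 0.5% BSA, HEPES 25 mM, pH 7.4 | probe or stimulus = DiI-HDL 10 µg/mL | compound dosing = single-point compound dose | incubation = compound exposure 3 h, 37 °C | technique = DiI fluorescence, bottom read | read-out = cell-associated DiI fluorescence as measure of HDL uptake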
# PglD DTNB: inhibitors of Campylobacter jejuni PglD acetyltransferase; purified PglD enzyme, DTNB colorimetric CoA detection; inhibition, % at 12.5 µM; hit rate 0.098% among 360,000; AID 602405; in the data active = inhibition above about 16%, passing the limit was not always enough; inconclusive = no clear call, values can overlap the other calls
# Rtt109 Vps75: C. albicans Rtt109 histone acetyltransferase inhibition | Q5AAJ8 | purified Rtt109/Vps75, ThioGlo CoA-SH fluorescence, 4 h | inhibition, % at 34.9 µM | hit rate 0.16% among 330,000 | AID 540336;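 active = inhibition of at least 50% in every replicate; inconclusive = best replicate reaches 50% inhibition but some replicates fall short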
# Target sequence (Q5AAJ8 whole entry, looked up): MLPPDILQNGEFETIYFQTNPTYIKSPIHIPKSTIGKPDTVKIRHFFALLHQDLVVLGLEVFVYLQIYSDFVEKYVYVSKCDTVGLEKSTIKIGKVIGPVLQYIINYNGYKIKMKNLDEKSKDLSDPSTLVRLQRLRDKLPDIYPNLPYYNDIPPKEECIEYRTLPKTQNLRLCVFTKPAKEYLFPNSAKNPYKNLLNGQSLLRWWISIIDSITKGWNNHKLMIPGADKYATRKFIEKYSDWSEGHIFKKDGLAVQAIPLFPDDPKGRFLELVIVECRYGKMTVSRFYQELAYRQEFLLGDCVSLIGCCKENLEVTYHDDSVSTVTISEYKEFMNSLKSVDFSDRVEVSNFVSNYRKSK
# DiI quench: quenches DiI-HDL fluorescence, an SR-BI assay artifact; hit rate 20% among 470; shares compounds with SR-BI HDL uptake; cell-free DiI-HDL fluorescence quenching, 30 min; AC50, µM (doses to about 35 µM), for inactives: at the highest dose activity change, negative = quenching;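 active = quenching, a falling signal, with AC50 below a set limit tied to the top valid dose, actives reach about 32 µM in these data; inconclusive = no clear call, values can overlap the other calls; inactive = rising signal, and the rest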
# * marks the source's active call; other numbers are inactive results; ? = inconclusive; . = not tested or not shown; [ ] = dose if it differs, or a comment.
SMILES,SR-BI HDL uptake,Glyco luc inh,Env fusion inh,SR-BI uptake up,PglD DTNB,Rtt109 Vps75,DiI quench
Cc1cc(C)n(CC(=O)NC2CCCc3c2cnn3-c2ccc(C)c(C)c2)n1 (stereo not given),?,2,-19,-72,3,1,-2%
C[C@H](CO)N1C[C@H](C)[C@H](CN(C)Cc2ccc(F)cc2)Oc2ncc(C#Cc3cccnc3)cc2C1=O,.,.,-4[16.7 µM],.,-1,.,.
Cc1cc(C)c(C(=O)COC(=O)c2cc([N+](=O)[O-])ccc2N2CCOCC2)cc1C,79*,0,9,-79,-3,-7,.
CC(C)CN(C(=O)COC(=O)C12CC3CC(CC(O)(C3)C1)C2)C1CCS(=O)(=O)C1 (stereo not given),9,2,-28,-9,.,6,-6%
COCCNC(=O)c1cc(-c2ccccc2C)n(CC2CC(c3cccc([N+](=O)[O-])c3)=NO2)n1 (stereo not given),-16,0,24,16,-2,1,.
COCC(=O)N1C[C@@H](C)[C@@H](OC)CN(C)C(=O)c2ccc(NC(=O)c3ccc(F)cc3)cc2OC[C@H]1C,.,.,2[16.7 µM],.,1,.,.
Cc1noc(C)c1S(=O)(=O)N(C)C[C@H]1Oc2ccc(NC(=O)Nc3ccc(C(F)(F)F)cc3)cc2CC(=O)N([C@@H](C)CO)C[C@H]1C,.,.,-12[16.7 µM],.,1,.,.
O=C(Nc1cc(S(=O)(=O)N2CCOCC2)ccc1N1CCCC1)c1ccc(Cl)cc1,-10,11,-162,10,4,4,.
COc1ccc(NC(=O)Nc2nnc(-c3ccccc3SCc3ccccc3)s2)cc1,101*,0,.,-101,-11,0,3.2µM*
CN(C(=O)c1cc(-n2cnnc2)ccc1Cl)c1ccccc1,-11,-1,8,11,.,9,-3%
Cc1ccc(S(=O)(=O)N(C)C[C@@H]2Oc3cc(Br)ccc3S(=O)(=O)N([C@H](C)CO)C[C@@H]2C)cc1,.,.,63*[16.7 µM],.,0,.,.
O=C(NNC(=S)NC1CCCCC1)c1cccs1,-5,0,-8,5,3,10,.
COc1nc(NCCc2ccc(OC)c(OC)c2)nc(OC)n1,.,-1,.,.,4,.,.
COc1ccc(S(=O)(=O)Nc2cccc(S(=O)(=O)N3CCCCCC3)c2)cc1,-13,1,.,13,18,7,.
COc1ccc(OC)c(NC(=O)c2cccc(NC(=O)c3ccco3)c2)c1,.,1,-37,.,0,.,.
COCCOC(=O)N1C(=O)[C@@]2(c3cc(C#Cc4ccc(OC)cc4)ccc31)[C@H](C(=O)NC[C@H](O)c1ccccc1)[C@H]1C(=O)O[C@H](c3ccccc3)[C@H](c3ccccc3)N1[C@@H]2c1ccc(O)cc1,.,.,-23[16.7 µM],.,3,.,.
CCc1cc(=O)oc2c3c(cc(OCC(=O)NCc4ccco4)c12)OC(C)(C)CC3,?,6,.,-76,1,1,0%
CN(C)CC(=O)Nc1ccc2c(c1)[C@@H]1C[C@@H](CC(=O)NCc3cccc(F)c3)O[C@H](CO)[C@@H]1O2,.,.,2[16.7 µM],.,1,.,.
COc1cc(NC(=O)C2CC(c3c(F)cccc3Cl)=NO2)c(OC)cc1Cl (stereo not given),82*,-3,9,-82,1,-12,0%
CCOCCCNCC(=O)NC1(C)C2CCC(C2)C1(C)C (stereo not given),15,1,3,-15,0,1,.
O=C(Nc1ncc(Cc2cccc(C(F)(F)F)c2)s1)c1ccc(-c2cccc([N+](=O)[O-])c2)o1,51,-7,.,-51,-9,-6,-10%
O=C(NC1CCCC1)C(c1c[nH]c2ccccc12)N(C(=O)Cn1nnc(-c2ccc(Cl)cc2)n1)c1ccccc1 (stereo not given),-6,-1,0,6,2,6,-1%
Cc1ccc(/C=C/C(=O)Nc2sc3c(c2C#N)CCCC3)o1,75*,1,13,-75,1,16,-5%
C[C@H](CO)N1C[C@H](C)[C@H](CN(C)Cc2cccnc2)Oc2cc(C#CC3CC3)ccc2S1(=O)=O,.,.,1[16.7 µM],.,3,.,.
COc1ccc(C2C(C#N)=C(N)N(c3ccccc3C#N)C3=C2C(=O)CCC3)cc1CN1CCCC1 (stereo not given),3,4,-18,-3,.,3,-4%
SMILES,SR-BI HDL uptake,Glyco luc inh,Env fusion inh,SR-BI uptake up,PglD DTNB,Rtt109 Vps75,DiI quench
COCCn1c(N)c(C#N)c2nc3ccccc3nc21,-9,9,-85,9,0,-335,.
CC(C)(C)OC(=O)NCCCCCO,-6,1,18,6,-3,-4,.
COc1ccccc1/C=N/NC(=O)C(=O)Nc1ccccc1OC(F)(F)C(F)F,55,3,.,-55,2,4,.
O=C(C[C@H]1C=C[C@@H](NC(=O)CN2CCOCC2)[C@@H](CO)O1)NC1CCCCC1,.,.,-5[16.7 µM],.,2,.,.
COCC(=O)N1C[C@@H](C)[C@H](OC)CN(C)C(=O)c2ccc(NC(=O)Nc3ccccc3)cc2OC[C@@H]1C,.,.,21[16.7 µM],.,.,.,.
Cc1cc(C(F)(F)F)c(C#N)c(SCC(=O)Nc2nc3ccccc3s2)n1,.,-16,-241,.,-1,-5,.
COc1ccc(-c2ccc3c(c2)O[C@H](CN(C)CC2CCOCC2)[C@H](C)CN([C@@H](C)CO)S3(=O)=O)cc1,.,.,15[16.7 µM],.,1,.,.
COc1ccc(NC(=O)N(C)C[C@@H]2OCc3ccccc3-c3ccccc3C(=O)N([C@@H](C)CO)C[C@H]2C)cc1,.,.,.,.,4,.,.
O=C(C[C@@H]1CC[C@@H](NS(=O)(=O)c2ccccc2)[C@@H](CO)O1)NCc1ccccc1F,.,.,-2[16.7 µM],.,3,.,.
COc1ccc(OC[C@@H](O)CNC(=O)c2cccc3c2C(=O)c2ccc(-c4ccc(F)cc4OCc4ccccc4)cc2S3(=O)=O)cc1,80*,-1,.,-80,2,13,-19%
CC(C)C#Cc1ccc([C@@H]2[C@@H](CO)N(C(=O)CN(C)C)[C@H]2C#N)cc1,.,.,-16[16.7 µM],.,-1,.,.
COc1cc(C2CC(=O)c3c([nH]c(C(=O)OCCOC(C)C)c3C)C2)cc(OC)c1OC (stereo not given),82*,-6,55*,-82,-5,10,-2%
COc1ccc(-n2nnnc2-c2cccc(OC)c2)cc1,13,16,56*,-13,1,9,.
COc1ccc(-c2csc(NCCc3nc4cc(Cl)c(N5CCCCC5)cc4n3CCOCCO)n2)cc1,83*,2,38,-83,3,4,13µM*
O=C(CCCC(=O)N(CC(=O)NC1CCCC1)C1CCCC1)Nc1ccccn1,?,1,.,-74,3,-4,1%

# Screening data from PubChem.
